Measured values from ChEMBL document CHEMBL5107939, “Optimization of brain-penetrant picolinamide derived leucine-rich repeat kinase 2 (LRRK2) inhibitors” (RSC Med Chem, 2021).

How the values were obtained:
[1] = target: T1, Leucine-rich repeat serine/threonine-protein kinase 2 (Homo sapiens, UniProt Q5S007, G2019S); assay: Inhibition of recombinant human GST20 tagged truncated LRRK2 G2019S mutant assessed as substrate phosphorylation preincubated for 15 mins followed by substrate addition and measured after 90 mins using fluorescein-labeled LRRK2tide as substrate in presence of ATP by TR-FRET based Lanthascreen kinase activity assay
Summary of the method: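 Enzyme 1.25 nM in 50 mM Tris pH 8.5, 10 mM MgCl2, 0.01% Brij-35, 1 mM EGTA, 2 mM DTT, 0.05 mM orthovanadate. Compound (top 9.99 µM in DMSO, ten-point serial dilution) preincubated 15 min at RT. […] Stopped with EDTA plus 2 nM Tb anti-pERM, 1 h RT. 520/495 nm ratio read. IC50 from 4-parameter logistic fit, mean of several runs.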

[2] = target: T1, Leucine-rich repeat serine/threonine-protein kinase 2; assay: Inhibition of human LRRK2 G2019S mutant expressed in human SH-SY5Y cells assessed as inhibition of tetracycline induced LRRK2 phosphorylation at Ser935 residue incubated for 90 mins by MSD assay; format: cell-based
Summary of the method: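 SH-SY5Y neuroblastoma cells carrying LRRK2 G2019S, grown in DMEM/F-12 with GlutaMax, 10% Tet-free FBS, nonessential amino acids and pen-strep at 37 °C, 5% CO2. Expression induced with Tet (2 µg/ml) 48-72 h before treatment. Compound exposure 90 min. Lysates captured on anti-LRRK2-coated MSD plates, probed for pSer935 or total LRRK2 with Sulfo-Tag read-out. IC50 from standard 4P fit of % inhibition.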

[3] = target: Dual specificity protein kinase CLK2 (Homo sapiens, UniProt P49760); assay: Inhibition of CLK2 (unknown origin) assessed as substrate phosphorylation using coumarin and fluorescein-labeled peptide as substrate incubated for 1 hr by Z'-LYTE kinase assay
Summary of the method: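 CLK2 Z'-LYTE coupled-enzyme kit format, 10-point titration from DMSO; enzyme, substrate and compound reacted 1 h at ambient temperature; after development solution, read at excitation 400 nm; activity from coumarin 445 nm/fluorescein 520 nm emission ratio.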

Homo sapiens [4] = organism: Homo sapiens; assay: Selectivity ratio, ratio of IC50 for inhibition of CLK2 (unknown origin) to IC50 for inhibition of recombinant human GST20 tagged truncated LRRK2 G2019S mutant
[5] = system: P-gp (rat Mdr1a) (Homo sapiens); assay: Substrate activity at P-gp (unknown origin) expressed in LLC-PK1 cells transfected with rat Mdr1a assessed as apparent permeability at 0.1 uM incubated for 3 hrs by LC-MSMS analysis; format: ADME, cell-based
[6] = Plasma clearance in po dosed CD rat measured after 120 mins by LC-MS/MS analysis; format: ADME, organism-based
[7] = Intrinsic clearance in po dosed CD rat measured after 120 mins by LC-MS/MS analysis; format: ADME, organism-based; details: in vivo, 2 h
[8] = MRT in po dosed CD rat measured after 120 mins by LC-MS/MS analysis; format: ADME, organism-based; details: in vivo
[9] = Oral bioavailability in CD rat measured after 120 mins by LC-MS/MS analysis; format: ADME, organism-based; details: in vivo
[10] = Plasma clearance in po dosed Beagle dog and measured upto 24 hrs by LC-MS/MS analysis; format: ADME, organism-based, Canis lupus familiaris
[11] = Intrinsic clearance in po dosed Beagle dog and measured upto 24 hrs by LC-MS/MS analysis; format: ADME, organism-based, Canis lupus familiaris; details: in vivo
[12] = MRT in po dosed Beagle dog and measured upto 24 hrs by LC-MS/MS analysis; format: ADME, organism-based, Canis lupus familiaris; details: in vivo
[13] = Oral bioavailability in Beagle dog and measured upto 24 hrs by LC-MS/MS analysis; format: ADME, organism-based, Canis lupus familiaris; details: in vivo
[14] = Mutagenicity in Salmonella typhimurium TA1535 at 30 to 5000 ug in presence of S9 metabolic activation system for 48 hrs by ames test; format: toxicity, Salmonella enterica subsp. enterica serovar Typhimurium; details: in vitro, dose 30-5000 µg
Summary of the method: (§1)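 Plate incorporation Ames test with S9 from phenobarbital/beta-naphthoflavone-induced male Wistar Han rat liver; 30, 100, 300, 1000, 3000, 5000 µg/plate; triplicate minimal glucose agar plates with trace histidine; 48 h at 37 °C; positive if 2-fold revertant increase over vehicle with dose relation.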

[15] = Mutagenicity in Salmonella typhimurium TA98 at 30 to 5000 ug in presence of S9 metabolic activation system for 48 hrs by ames test; format: toxicity, Salmonella enterica subsp. enterica serovar Typhimurium; details: dose 30-5000 µg; summary of the method: as §1
[16] = Mutagenicity in Salmonella typhimurium TA100 at 30 to 5000 ug in presence of S9 metabolic activation system for 48 hrs by ames test; format: toxicity, Salmonella enterica subsp. enterica serovar Typhimurium; details: dose 30-5000 µg; summary of the method: as §1
[17] = target: Voltage-gated inwardly rectifying potassium channel KCNH2 (Homo sapiens, UniProt Q12809); assay: Inhibition of human ERG tail current in cells at -80 mV holding potential by PatchXpress automated patch clamp assay; format: toxicity
[18] = target: Sodium channel protein type 5 subunit alpha (Homo sapiens, UniProt Q14524); assay: Inhibition of human NaV1.5 expressed in HEK293 by PatchXpress automated patch clamp assay; format: cell-based
[19] = Inhibition of calcium channel (unknown origin); set-up: species or system Homo sapiens
Homo sapiens [20] = organism: Homo sapiens; assay: Selectivity of inhibition of human LRRK2 to human MINK1
Homo sapiens [21] = organism: Homo sapiens; assay: Selectivity of inhibition of human LRRK2 to human CLK2
Homo sapiens [22] = organism: Homo sapiens; assay: Selectivity of inhibition of human LRRK2 to human IRAK4
[23] = target: T2, Adenosine receptor A1 (Homo sapiens) (UniProt P30542); assay: Inhibition of human adenosine A1 receptor at 10 uM by radioligand binding assay
T2 sequence (whole entry): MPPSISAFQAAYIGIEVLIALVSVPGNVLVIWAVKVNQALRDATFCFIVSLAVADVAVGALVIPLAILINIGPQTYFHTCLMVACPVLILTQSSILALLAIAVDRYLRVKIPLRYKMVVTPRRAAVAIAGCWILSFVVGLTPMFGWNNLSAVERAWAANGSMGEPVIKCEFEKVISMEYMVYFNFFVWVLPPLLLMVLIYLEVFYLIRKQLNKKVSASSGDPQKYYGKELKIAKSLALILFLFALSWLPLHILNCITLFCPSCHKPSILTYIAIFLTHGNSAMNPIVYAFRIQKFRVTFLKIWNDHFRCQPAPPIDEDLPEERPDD
Summary of the method: (§2)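 Single-concentration radioligand binding screen (Eurofins Panlabs); IC50 by non-linear least-squares regression; Ki via Cheng-Prusoff from observed IC50, radioligand concentration and historical KD; Hill coefficient reported.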

[24] = target: Adenosine receptor A2a (Homo sapiens) (UniProt P29274); assay: Inhibition of human adenosine A2A receptor at 10 uM by radioligand binding assay; summary of the method: as §2
[25] = target: Substance-P receptor (Homo sapiens) (UniProt P25103); assay: Inhibition of human tachykinin NK1 receptor at 10 uM by radioligand binding assay; summary of the method: as §2
Cavia porcellus = organism: Cavia porcellus; assay: Inhibition of guinea pig adenosine transporter at 1 uM by radioligand binding assay; summary of the method: as §2
[26] = In vivo inhibition of LRRK2 in CD rat assessed as reduction in serine 935 phosphorylated LRRK2 in striatum at 3 mg/kg, po and measured after 2 hrs by MSD immunoassay; format: functional
Summary of the method: (§3)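 Male CD rats (125-150 g) dosed orally with compound suspended in 10% Tween 80 (5 mL/kg) or vehicle, euthanized by CO2 2 h later; striatum dissected, frozen on dry ice; pSer935 LRRK2 measured by MSD immunoassay as pSer935/total LRRK2 ratio, mean ± S.E.M.; one-way ANOVA with Dunnett's post hoc test.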

[27] = In vivo inhibition of LRRK2 in CD rat assessed as reduction in serine 935 phosphorylated LRRK2 in striatum at 10 mg/kg, po and measured after 2 hrs by MSD immunoassay; format: functional; summary of the method: as §3
[28] = In vivo inhibition of LRRK2 in CD rat assessed as reduction in serine 935 phosphorylated LRRK2 in striatum at 30 mg/kg, po and measured after 2 hrs by MSD immunoassay; format: functional; summary of the method: as §3
[29] = In vivo inhibition of LRRK2 in CD rat assessed as reduction in serine 935 phosphorylated LRRK2 in striatum at 100 mg/kg, po and measured after 2 hrs by MSD immunoassay; format: functional; summary of the method: as §3
[30] = Brain to plasma permeability coefficient, Kp in CD rat plasma assessed as unbound fraction at 3 to 100 mg/kg, po and measured after 2 hrs by LC/MS/MS analysis; format: ADME, organism-based; details: in vivo, dose 3-100 mg/kg
[31] = Toxicity in CD rat assessed clinical signs of toxicity at 50 to 100 mg/kg, po BID administered for 4 days; format: organism-based; details: in vivo, 96 h, dose 50-100 mg/kg, time 4 day
[32] = Toxicity in CD rat assessed micronucleus induction in bone marrow at 50 to 100 mg/kg, po BID administered for 4 days; format: organism-based; details: in vivo, 96 h, dose 50-100 mg/kg, time 4 day
[33] = Drug metabolism in rat hepatocytes assessed as (R)-2-(1-(4-amino-5-(trifluoromethyl)pyridin-2-yl)pyrrolidin-3-yl)propan-2-ol metabolite formation compound at 0.3 uM and measured after 120 mins by LC-MS/MS analysis; format: ADME, cell-based, Hepatocyte; details: 2 h
[34] = Drug metabolism in human hepatocytes assessed as (R)-2-(1-(4-amino-5-(trifluoromethyl)pyridin-2-yl)pyrrolidin-3-yl)propan-2-ol metabolite formation compound at 0.3 uM and measured after 120 mins by LC-MS/MS analysis; format: ADME, cell-based, Hepatocyte; details: 2 h

T1 sequence (Q5S007 whole entry G2019S, the tested form may be a part): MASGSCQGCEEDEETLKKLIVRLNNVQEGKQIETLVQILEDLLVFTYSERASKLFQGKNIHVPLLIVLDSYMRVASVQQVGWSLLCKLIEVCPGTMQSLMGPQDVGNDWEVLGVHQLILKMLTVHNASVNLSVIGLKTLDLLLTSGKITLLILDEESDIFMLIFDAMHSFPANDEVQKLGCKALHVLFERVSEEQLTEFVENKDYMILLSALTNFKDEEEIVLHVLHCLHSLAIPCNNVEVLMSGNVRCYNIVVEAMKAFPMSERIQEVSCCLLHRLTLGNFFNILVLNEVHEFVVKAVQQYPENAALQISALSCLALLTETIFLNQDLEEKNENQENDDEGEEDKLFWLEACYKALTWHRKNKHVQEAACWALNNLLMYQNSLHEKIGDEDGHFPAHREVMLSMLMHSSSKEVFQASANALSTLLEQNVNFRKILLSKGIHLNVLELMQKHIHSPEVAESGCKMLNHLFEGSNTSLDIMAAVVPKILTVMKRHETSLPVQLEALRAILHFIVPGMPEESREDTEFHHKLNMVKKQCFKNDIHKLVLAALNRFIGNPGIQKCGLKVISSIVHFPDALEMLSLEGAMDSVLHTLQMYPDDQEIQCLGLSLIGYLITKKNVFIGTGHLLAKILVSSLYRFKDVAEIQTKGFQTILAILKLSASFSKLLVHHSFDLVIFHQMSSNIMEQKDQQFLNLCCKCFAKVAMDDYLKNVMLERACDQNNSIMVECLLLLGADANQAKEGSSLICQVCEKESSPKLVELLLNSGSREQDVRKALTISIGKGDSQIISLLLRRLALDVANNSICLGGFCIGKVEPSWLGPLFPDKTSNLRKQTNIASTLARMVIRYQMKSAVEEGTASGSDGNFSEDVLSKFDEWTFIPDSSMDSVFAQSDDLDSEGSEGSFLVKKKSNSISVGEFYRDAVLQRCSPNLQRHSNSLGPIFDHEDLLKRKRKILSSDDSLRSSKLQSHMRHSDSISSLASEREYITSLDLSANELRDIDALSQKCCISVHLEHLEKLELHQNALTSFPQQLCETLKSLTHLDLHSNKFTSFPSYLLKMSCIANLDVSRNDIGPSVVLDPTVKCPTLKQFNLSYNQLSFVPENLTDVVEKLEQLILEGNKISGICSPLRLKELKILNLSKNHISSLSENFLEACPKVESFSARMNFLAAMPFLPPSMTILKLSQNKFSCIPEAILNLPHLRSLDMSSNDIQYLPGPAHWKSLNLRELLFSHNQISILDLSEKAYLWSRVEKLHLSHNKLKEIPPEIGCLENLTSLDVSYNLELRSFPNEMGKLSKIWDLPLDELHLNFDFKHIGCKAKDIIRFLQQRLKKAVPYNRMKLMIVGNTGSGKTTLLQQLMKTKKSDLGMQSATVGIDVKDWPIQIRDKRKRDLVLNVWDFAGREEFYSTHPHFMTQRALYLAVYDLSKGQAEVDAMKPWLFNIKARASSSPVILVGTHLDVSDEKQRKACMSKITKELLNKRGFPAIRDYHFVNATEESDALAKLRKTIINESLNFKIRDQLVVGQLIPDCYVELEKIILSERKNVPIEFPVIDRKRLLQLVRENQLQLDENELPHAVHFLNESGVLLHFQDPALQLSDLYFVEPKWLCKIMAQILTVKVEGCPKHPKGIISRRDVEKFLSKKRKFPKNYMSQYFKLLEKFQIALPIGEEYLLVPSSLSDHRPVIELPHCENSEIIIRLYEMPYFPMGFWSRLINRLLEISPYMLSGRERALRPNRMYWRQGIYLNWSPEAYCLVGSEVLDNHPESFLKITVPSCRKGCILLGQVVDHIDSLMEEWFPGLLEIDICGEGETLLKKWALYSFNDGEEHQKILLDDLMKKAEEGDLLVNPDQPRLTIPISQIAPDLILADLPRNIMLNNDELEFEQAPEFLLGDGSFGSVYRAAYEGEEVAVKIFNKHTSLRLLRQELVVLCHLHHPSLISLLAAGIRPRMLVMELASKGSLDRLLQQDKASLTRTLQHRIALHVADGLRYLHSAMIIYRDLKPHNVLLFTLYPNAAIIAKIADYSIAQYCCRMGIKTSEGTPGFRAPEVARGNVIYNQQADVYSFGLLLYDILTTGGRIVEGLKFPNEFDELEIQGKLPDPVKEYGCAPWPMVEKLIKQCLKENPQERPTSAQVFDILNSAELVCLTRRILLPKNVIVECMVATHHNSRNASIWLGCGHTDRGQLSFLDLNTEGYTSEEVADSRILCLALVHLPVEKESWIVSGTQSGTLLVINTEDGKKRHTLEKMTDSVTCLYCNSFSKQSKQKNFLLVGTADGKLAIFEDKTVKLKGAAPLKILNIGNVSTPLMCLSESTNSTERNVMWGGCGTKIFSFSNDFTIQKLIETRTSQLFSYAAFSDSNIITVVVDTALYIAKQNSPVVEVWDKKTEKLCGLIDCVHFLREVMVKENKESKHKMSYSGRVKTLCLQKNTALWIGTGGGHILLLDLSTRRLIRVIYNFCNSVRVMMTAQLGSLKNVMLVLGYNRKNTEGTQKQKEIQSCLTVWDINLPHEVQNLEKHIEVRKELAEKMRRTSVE
Dual specificity protein kinase CLK2, sequence (P49760 whole entry): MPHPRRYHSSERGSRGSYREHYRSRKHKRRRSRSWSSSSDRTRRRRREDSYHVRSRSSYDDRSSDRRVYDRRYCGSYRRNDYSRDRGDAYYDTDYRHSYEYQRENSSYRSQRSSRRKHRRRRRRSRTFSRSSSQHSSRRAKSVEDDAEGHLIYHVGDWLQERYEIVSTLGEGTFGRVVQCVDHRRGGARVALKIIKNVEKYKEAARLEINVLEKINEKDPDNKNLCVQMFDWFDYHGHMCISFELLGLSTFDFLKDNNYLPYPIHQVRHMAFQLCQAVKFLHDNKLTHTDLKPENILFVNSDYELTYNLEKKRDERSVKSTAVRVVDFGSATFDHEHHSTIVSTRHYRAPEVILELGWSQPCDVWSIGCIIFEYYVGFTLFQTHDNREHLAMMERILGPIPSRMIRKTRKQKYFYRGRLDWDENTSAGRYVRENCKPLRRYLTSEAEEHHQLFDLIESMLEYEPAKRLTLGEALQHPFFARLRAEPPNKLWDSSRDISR
Voltage-gated inwardly rectifying potassium channel KCNH2, sequence (Q12809 whole entry): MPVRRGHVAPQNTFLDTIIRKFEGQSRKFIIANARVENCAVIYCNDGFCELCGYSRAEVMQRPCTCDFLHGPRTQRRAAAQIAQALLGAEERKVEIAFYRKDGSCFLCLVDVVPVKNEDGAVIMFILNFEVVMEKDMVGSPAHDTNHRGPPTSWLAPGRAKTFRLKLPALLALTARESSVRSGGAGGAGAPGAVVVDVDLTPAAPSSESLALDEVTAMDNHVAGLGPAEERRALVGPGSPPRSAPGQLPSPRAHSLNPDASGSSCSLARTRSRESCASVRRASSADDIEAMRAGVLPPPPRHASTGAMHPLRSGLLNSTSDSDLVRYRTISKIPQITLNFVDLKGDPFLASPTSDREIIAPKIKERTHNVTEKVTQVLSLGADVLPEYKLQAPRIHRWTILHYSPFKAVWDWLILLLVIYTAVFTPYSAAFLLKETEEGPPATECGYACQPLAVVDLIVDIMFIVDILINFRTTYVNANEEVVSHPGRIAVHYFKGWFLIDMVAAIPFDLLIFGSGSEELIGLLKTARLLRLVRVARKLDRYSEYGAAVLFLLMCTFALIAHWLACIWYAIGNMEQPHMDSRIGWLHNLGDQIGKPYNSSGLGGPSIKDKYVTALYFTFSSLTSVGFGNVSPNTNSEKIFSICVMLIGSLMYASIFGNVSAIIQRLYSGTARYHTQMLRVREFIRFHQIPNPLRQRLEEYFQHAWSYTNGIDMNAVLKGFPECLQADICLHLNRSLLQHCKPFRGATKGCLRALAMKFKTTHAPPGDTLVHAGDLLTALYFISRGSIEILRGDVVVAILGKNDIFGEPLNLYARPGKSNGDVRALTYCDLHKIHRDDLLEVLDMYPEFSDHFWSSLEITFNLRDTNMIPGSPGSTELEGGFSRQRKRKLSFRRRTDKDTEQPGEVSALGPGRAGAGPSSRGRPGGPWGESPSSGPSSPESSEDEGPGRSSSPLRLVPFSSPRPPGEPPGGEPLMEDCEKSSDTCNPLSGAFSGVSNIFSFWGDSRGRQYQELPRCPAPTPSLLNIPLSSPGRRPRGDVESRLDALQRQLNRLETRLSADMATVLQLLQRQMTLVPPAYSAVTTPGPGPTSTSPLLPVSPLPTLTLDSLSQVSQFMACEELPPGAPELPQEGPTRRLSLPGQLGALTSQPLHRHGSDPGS
Substance-P receptor (Homo sapiens), sequence (P25103 whole entry): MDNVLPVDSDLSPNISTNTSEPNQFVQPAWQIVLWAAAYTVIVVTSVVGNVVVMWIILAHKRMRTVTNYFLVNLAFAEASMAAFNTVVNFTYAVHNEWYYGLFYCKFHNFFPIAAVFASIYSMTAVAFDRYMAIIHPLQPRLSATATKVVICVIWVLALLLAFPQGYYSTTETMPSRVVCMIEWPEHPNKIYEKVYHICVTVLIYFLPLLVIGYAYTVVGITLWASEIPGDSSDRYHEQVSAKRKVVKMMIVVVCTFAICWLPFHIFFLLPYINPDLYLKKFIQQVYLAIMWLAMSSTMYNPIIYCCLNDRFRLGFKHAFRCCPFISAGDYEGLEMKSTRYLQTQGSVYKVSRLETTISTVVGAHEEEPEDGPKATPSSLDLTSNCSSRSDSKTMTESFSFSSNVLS
Adenosine receptor A2a (Homo sapiens), sequence (P29274 whole entry): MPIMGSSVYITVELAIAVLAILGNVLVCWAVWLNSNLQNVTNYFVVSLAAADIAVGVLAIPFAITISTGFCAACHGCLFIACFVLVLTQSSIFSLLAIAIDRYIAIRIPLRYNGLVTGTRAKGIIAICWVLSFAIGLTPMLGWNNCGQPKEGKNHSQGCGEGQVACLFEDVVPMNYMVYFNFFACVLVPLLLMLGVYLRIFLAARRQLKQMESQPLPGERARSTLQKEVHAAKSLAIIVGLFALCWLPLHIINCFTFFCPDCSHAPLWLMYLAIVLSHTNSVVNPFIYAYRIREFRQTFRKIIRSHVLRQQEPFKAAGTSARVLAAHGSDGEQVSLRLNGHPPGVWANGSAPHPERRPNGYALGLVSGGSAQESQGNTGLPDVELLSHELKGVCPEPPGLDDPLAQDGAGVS

Cn1cc(-c2cccc(C(=O)Nc3cc(N4CC[C@@H](C(C)(C)O)C4)ncc3C(F)(F)F)n2)cn1
IC50 [1]: 0.001 µM
IC50 [2]: 0.0025 µM
IC50 [3]: 0.063 µM
Ratio IC50 (Homo sapiens [4]): 63
Papp at 3 h, 0.1 µM [5]: 35 ×10⁻⁶ cm/s
CL/F [6]: 10 mL/min/kg
CL [7]: 5722 mL/min/kg
MRT [8]: 5.2 h
bioavailability [9]: 16%
CL/F [10]: 15 mL/min/kg
CL [11]: 14531 mL/min/kg
MRT [12]: 3.6 h
bioavailability [13]: 43%
Activity [14]: Non-Toxic
Activity [15]: Non-Toxic
Activity [16]: Non-Toxic
IC50 [17]: 7.6 µM
IC50 [18]: 29.9 µM
IC50 [19]: 21.8 µM
Selectivity ratio (Homo sapiens [20]): > 100
Selectivity ratio (Homo sapiens [21]): > 100
Selectivity ratio (Homo sapiens [22]): > 100
inhibition [23]: > 50%
inhibition [24]: > 50%
inhibition [25]: > 50%
inhibition (Cavia porcellus): > 50%
inhibition in vivo at 3 mg/kg [26]: 2%
inhibition in vivo at 10 mg/kg [27]: 13%
inhibition in vivo at 30 mg/kg [28]: 35%
inhibition in vivo at 100 mg/kg [29]: 56%
Kp [30]: 0.6
Activity [31]: Non-Toxic
Activity [32]: Non-Toxic
Drug metabolism [33]: Metabolite_Detected
Drug metabolism [34]: Metabolite_Detected
